Bioassay records: PubChem BioAssay, Johns Hopkins Ion Channel Center
MrgX1 agonist – agonists of human MrgX1 receptor; MrgX1-HEK293 cells, Fluo-4 calcium fluorescence, agonist mode; active compounds read high; B-score at 10 µM; Q96LB2; AID 588627; 0.44% of 310,000 active;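 active = calcium response B-score plate-corrected fluorescence ratio at least 3 library SD, with starting fluorescence B-score inside 5 SD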
Target sequence (Q96LB2 whole entry, looked up): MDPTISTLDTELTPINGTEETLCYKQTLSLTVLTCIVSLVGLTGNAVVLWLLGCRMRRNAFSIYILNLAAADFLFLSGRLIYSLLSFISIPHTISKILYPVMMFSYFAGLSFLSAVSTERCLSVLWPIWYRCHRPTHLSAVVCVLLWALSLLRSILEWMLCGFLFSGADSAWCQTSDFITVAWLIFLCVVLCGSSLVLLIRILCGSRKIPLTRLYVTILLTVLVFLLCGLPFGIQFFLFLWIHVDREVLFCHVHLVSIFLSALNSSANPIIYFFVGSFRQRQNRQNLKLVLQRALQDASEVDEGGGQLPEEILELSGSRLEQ
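System: HEK293 cells stably expressing human MrgX1 receptor; Dosing: test compound in the initial addition of three; Schedule: overnight plating, then 30 min 37 °C plus 30 min room-temperature dye loading; Detection: kinetic calcium dye fluorescence, Fluo-4 NW; Controls: per-plate positive and negative controls for Z′ factor.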
MrgX1 allo act – human MrgX1 positive allosteric modulation, primary screen; AID 588675; Q96LB2; MrgX1-HEK293, Fluo-4 calcium flux, FDSS; active compounds read high; B-score at 10 µM; 0.63% of 310,000 active;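 active = plate-corrected calcium response at least 3 library SD above typical, normal starting fluorescence, not activating the receptor alone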;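 note: compound read alongside a low EC10 to EC30 dose of BAM8-22 agonist; peak minus trough fluorescence over baseline measured at the second addition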
RGS4 act – RGS4 potentiation or activation; HEK293 M3R/inducible RGS4, carbachol calcium flux Fluo4; active compounds read low; B-score at 10 µM; 0.92% of 310,000 active;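 active = B-score of the integrated calcium signal more than 4 SD below the library mean, with starting fluorescence not abnormally high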;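 note: negative B-score means reduced calcium response which marks RGS4 activation or potentiation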
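System: HEK293 FlpIn-TREx cells, stable M3R, doxycycline-inducible RGS4. Timing: overnight RGS4 induction, 30 min dye load 37 °C, 20 min compound RT. Also added: carbachol, ECmax concentration. Measured by: Fluo4 fluorescence kinetic imaging of calcium. Evaluation: integrated calcium ratio converted to B score.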
RGS4 inh – human RGS4 inhibition | 0.45% of 310,000 active | B-score at 10 µM | P49798 | HEK293 M3R/RGS4 inducible, Fluo-4 calcium flux; active compounds read high; triggered by carbachol at its EC20;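 active = B-score, a plate-corrected calcium signal, over three deviations above library mean, with baseline fluorescence within five deviations of library mean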;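 note: RGS4 expression induced by doxycycline in cells with stable M3 receptor; B-score is computed from the integrated fluorescence ratio over baseline after carbachol; higher B-score means a larger calcium signal and so more RGS4 inhibition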
Target sequence (P49798 whole entry, looked up): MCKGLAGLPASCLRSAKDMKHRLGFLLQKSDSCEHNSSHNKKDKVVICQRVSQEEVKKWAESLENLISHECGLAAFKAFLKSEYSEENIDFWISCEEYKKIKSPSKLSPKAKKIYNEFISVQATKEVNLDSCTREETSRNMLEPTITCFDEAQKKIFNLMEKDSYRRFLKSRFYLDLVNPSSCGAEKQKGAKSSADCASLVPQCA
MrgX1 antag – blocks BAM8-22 activation of human MrgX1 receptor | Q96LB2 | MRGX1-HEK293 calcium flux, Fluo-4, BAM8-22 antagonism; active compounds read low | B-score at 10 µM | 1.3% of 310,000 active | AID 588676;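 active = calcium-response B-score plate-corrected more than 3 library SD below zero, starting fluorescence within 5 deviations, no agonist response on first addition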;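 note: peak minus trough fluorescence over baseline after final BAM8-22 challenge near maximal dose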
* marks the source's active call; other numbers are inactive results; i = inactive; . = not tested or not shown. The list is not random: actives were taken first. Their share in the collection is about 3.5%.

SMILES	MrgX1 agonist	MrgX1 allo act	RGS4 act	RGS4 inh	MrgX1 antag
COC(=O)[C@@H]1C(c2c(OC)cc(OC)cc2OC)=NO[C@H]1C(=O)OC	i	i	i	i	-6.2*
CCOC(=O)c1c(/N=C/c2ccc(OC)cc2O)sc2c1CCN(C)C2	i	i	i	i	-4.8*
CCOC(=O)C1=C(O)c2ccccc2C(=O)/C1=C\c1ccc(CC)cc1	i	i	i	i	-6*
CN(CC(=O)NCc1ccc(F)cc1)CC(=O)Nc1ccc(Cl)c(C(F)(F)F)c1	i	i	i	i	-5.6*
CCC(=O)N1CCN=C1SCc1cccc(C(F)(F)F)c1	i	i	i	i	i
O=C(Cn1c(=O)oc2cc(S(=O)(=O)N3CCCCC3)ccc21)N1CCCCC1	i	i	i	i	i
CCc1ccc(C2C(C#N)=C(N)C(C#N)(C#N)C3=CCC(C(C)(C)C)CC32)cc1 (stereo not given)	i	i	i	i	-5.8*
COc1cccc(N/C=C/C(=O)c2ccc(OC)c(OC)c2)c1	i	i	i	i	i
CCC(C)NC(=O)c1ccc(CN2CCc3ccccc3C2)cc1 (stereo not given)	i	i	-7.5*	i	i
O=C(OCc1ccccc1F)c1cc2ccccc2cc1O	i	i	i	i	i
CCn1c(=O)c([N+](=O)[O-])c(NC2CCS(=O)(=O)C2)c2ccccc21 (stereo not given)	i	i	i	i	i
Cc1nc2c(c(C)nn2-c2ccccc2)c(C)c1CCC(=O)Nc1ccc(CN2CCCC2)cc1	i	12*	i	i	i
COc1ccc(/C=C2\N=C3CCCCCN3C2=O)cc1OC	i	i	i	i	-4.7*
COc1ccc(Cc2noc(CN3CCN(C4CCc5ccccc5C4)CC3)n2)cc1OC (stereo not given)	i	i	i	i	i
Clc1ccc(-c2nc(N3CCCCC3)nc3ccccc23)cc1	i	i	i	i	i
CCOc1ccc(CC(=O)Nc2nccs2)cc1OCC	i	i	i	i	i
c1ccc(CSc2cc3ccccc3[nH]2)cc1	i	i	i	i	i
O=C1NCCO1	i	i	.	.	i
Cc1cc(C)nc(OC(=O)c2ccc(Cl)cc2Cl)n1	i	i	-7.3*	i	i
Cc1cc(NC(=S)NC(=O)/C=C/c2ccc(S(=O)(=O)N3CCOCC3)cc2)ccc1Br	i	i	i	i	i
COC(=O)c1c(NC(=O)C(=O)NCC2CCCO2)sc2c1CC(C)(C)OC2 (stereo not given)	i	i	i	i	i
O=C(COc1cccc(Cl)c1)Nc1ccccc1N1CCCCC1	i	i	i	i	i
COc1ccccc1NC1=C(Cl)C(=O)N(c2ccccc2)C1=O	i	11*	i	i	i
CCN1CCN(Cc2ccc(NC(=O)c3ccc(C)c(/C=C/c4cnc(Nc5cc(N6CCNCC6)nc(C)n5)cn4)c3)cc2C(F)(F)F)CC1	27*	i	i	i	i
C#CCOCCOCCOCCNc1nc(N2CCN(C(=O)CCCCCCCCCCNC(=O)[C@@H](CCC(=O)O)n3cc(CCCCCN)nn3)CC2)nc(N2CCN(C(=O)CCCCCCCCCCNC(=O)[C@H](CCCCN)n3cc(C[C@@H](C)CC)nn3)CC2)n1	70*	i	.	.	i
SMILES	MrgX1 agonist	MrgX1 allo act	RGS4 act	RGS4 inh	MrgX1 antag
C=CCN(CC=C)C(=O)COC(=O)c1ccc(Sc2ncn[nH]2)c([N+](=O)[O-])c1	i	i	i	i	i
CC(c1ccccc1)N1C(=O)c2ccc(C(=O)Nc3ccc(Br)cc3C(=O)O)cc2C1=O (stereo not given)	i	i	i	i	-11*
Cc1ccc(Nc2c3c(nc4ncnn24)CC(C)CC3)cc1 (stereo not given)	i	i	i	i	i
CCCc1cc(=O)oc2cc(OCC(=O)NCCCN3CCCC3=O)ccc12	i	i	i	i	i
COc1ccc(/C=C(/NC(=O)c2ccc(OC)c(OC)c2)C(=O)NCCCn2ccnc2)cc1	i	i	i	i	i
COc1ccc(N/C(C)=C/C(=O)c2ccccc2)cc1	i	i	i	i	i
O=c1[nH]c(/C=C/c2ccc3c(c2)OCO3)c([N+](=O)[O-])c(=O)[nH]1	i	i	i	i	i
CCCN1C2=C(C(=O)CC(C)(C)C2)C(c2ccc(F)cc2)C2=C1c1ccccc1C2=O (stereo not given)	i	i	i	i	-8.7*
Cc1ccc(/C=N/NC(=O)c2cccc(S(=O)(=O)Nc3ccccc3Cl)c2)s1	i	11*	i	i	i
CC(C)Oc1ccc(OCCCN2CCCCCC2)cc1	i	i	-7.2*	i	i
C=CCn1c(-c2c(C)nc3cc(C)ccn23)n[nH]c1=S	i	i	i	i	-5.9*
O=C(O)/C=C/c1cn(-c2ccccc2)nc1-c1ccc(-c2ccc([N+](=O)[O-])cc2)o1	i	i	i	i	-4.6*
COc1ccc2c(c1OC)C(=O)OC2Nc1nc(-c2cc3cc(Br)ccc3oc2=O)cs1 (stereo not given)	i	i	i	i	i
CSc1ccccc1N=CC1=C(O)CC(C)(C)CC1=O	i	i	i	i	i
CCOC(=O)N1CCN(S(=O)(=O)c2ccc(C(=O)NNc3nc4c(C)cccc4s3)cc2)CC1	i	i	i	i	i
CCCNC(=O)c1ccccc1NC(=O)c1ccccc1N(C)S(=O)(=O)c1ccc(C)cc1	.	.	i	i	.
C=CCOc1ccc(/C=C2\SC(=S)N(C(C(=O)O)c3ccccc3)C2=O)cc1 (stereo not given)	.	.	-9.3*	i	.
O=C(CSc1nnc(-c2ccccc2)n1Cc1ccccc1)N1CCOCC1	i	i	i	i	i
Cc1c(C=O)c2ccccn2c1C(=O)c1ccc(Cl)c([N+](=O)[O-])c1	i	i	i	i	-4.6*
COc1ccc2c(c1)N(C)/C(=C/c1cccc[n+]1C)S2	i	i	-9.4*	i	-5.8*
O=C(NC(=S)Nc1cccc(S(=O)(=O)NC2=NCCC2)c1)c1cc(-c2ccco2)nc2ccccc12	i	i	i	i	-4.9*
CCN1C(Nc2ccccc2)=NC[C@@H]1CC(C)C	i	i	i	i	i
